# Experimental data from ChEMBL document CHEMBL4049443, “Discovery of 2-[[2-Ethyl-6-[4-[2-(3-hydroxyazetidin-1-yl)-2-oxoethyl]piperazin-1-yl]-8-methylimidazo[1,2-a]pyridin-3-yl]methylamino]-4-(4-fluorophenyl)thiazole-5-carbonitrile (GLPG1690), a First-in-Class Autotaxin Inhibitor Undergoing Clinical Evaluation for the Treatment of Idiopathic Pulmonary …” (J Med Chem, 2017).
# Activity calls are given as the source filed them. The calls are words filed in the database; no cut-off is given here.
# Legend:
# Cytochrome P450 3A4 = Cytochrome P450 3A4 (Homo sapiens, UniProt P08684); test: Time-dependent inhibition of human liver microsomes CYP3A4; assay type: ADME
# Mus musculus [1] = test: Dose normalized AUC (0 to 24 hrs) in C57BL/6Rj mouse at 3 mg/kg administered as single dose via oral gavage by LC-MS/MS analysis; assay type: ADME, organism-based; conditions: in vivo
# How it was run: (§1)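 Female C57BL/6Rj mice, 4−5 weeks old, fasted, given one oral gavage in PEG 200/MC 0.5% (25/75 v/v) at 0.3, 1 or 3 mg/mL. Intracardiac blood under isoflurane at 1, 3, 6 and 24 h into Li-heparin; n = 3 per time point. Methanol precipitation, LC−MS/MS against an eight-level calibration curve (LLOQ 4 ng/mL).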
# Mus musculus [2] = test: Dose normalized AUC (0 to 24 hrs) in C57BL/6Rj mouse at 30 mg/kg administered as single dose via oral gavage by LC-MS/MS analysis; assay type: ADME, organism-based; conditions: in vivo; how it was run: as §1
# [3] = Protein binding to mouse plasma; assay type: ADME, cell-free; conditions: read-out: PPB
# [4] = Plasma clearance in mouse at 1 mg/kg, iv; assay type: ADME, organism-based
# [5] = AUC (0 to 24 hrs) in C57BL/6Rj mouse at 10 mg/kg administered as single dose via oral gavage by LC-MS/MS analysis; assay type: ADME, organism-based; parameters: dose 10 mg/kg, time < 24 hr, route oral; conditions: in vivo; how it was run: as §1
# Mus musculus [6] = test: Anti-fibrotic activity in BML-induced pulmonary fibrosis C57BL/6 mouse model assessed as reduction in fibrous area with severe distortion of lung structure at 10 to 30 mg/kg, po administered bid with 7.5 hrs interval between 2 doses for 21 days relative to control; assay type: functional, organism-based
# How it was run: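 Male C57Bl/6 mice, 11 weeks at delivery, anesthetized and given intranasal bleomycin 30 μg/50 μL; PBS controls. Oral dosing twice daily, 7.5 h apart, 10 mL/kg, from challenge day for 21 days: test agent in PEG 200/0.5% MC, pirfenidone in 0.5% CMC, vehicle controls; 14−24 mice per group. Lungs stained by Mallory method, scored 1–5 (Matsuse-modified Ashcroft) as mean of 10 low-power fields; group median, Mann−Whitney.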
# Mus musculus [7] = test: In vivo inhibition of ATX in C57BL/6Rj mouse assessed as time for maximum reduction in LPA 18:2 at 30 mg/kg administered as single dose via oral gavage by LC-MS/MS analysis; assay type: functional
# How it was run: (§2)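 Same single-gavage mouse study (female C57BL/6Rj, PEG 200/MC 0.5% vehicle, n = 3, bled predose and at 1, 3, 6, 24 h); vehicle control group. Plasma (10 μL) precipitated with methanol containing LPA 17:0 internal standard. LPA 18:2 read by LC−MS/MS as peak-area ratio to LPA 17:0. % reduction = 100 − (LPA at time t / mean vehicle LPA at time t × 100).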
# Mus musculus [8] = test: Dose normalized Cmax in C57BL/6Rj mouse at 30 mg/kg administered as single dose via oral gavage up to 24 hrs by LC-MS/MS analysis; assay type: ADME, organism-based; conditions: in vivo; how it was run: as §1
# Mus musculus [9] = test: Dose normalized Cmax in C57BL/6Rj mouse at 10 mg/kg administered as single dose via oral gavage up to 24 hrs by LC-MS/MS analysis; assay type: ADME, organism-based; conditions: in vivo; how it was run: as §1
# Autotaxin [10] = target: Autotaxin (Mus musculus, UniProt Q9R1E6); test: Inhibition of ATX in mouse plasma assessed as reduction in LPA 18:2 production after 2 hrs by LC-MS/MS analysis
# [11] = AUC (0 to 24 hrs) in C57BL/6Rj mouse at 30 mg/kg administered as single dose via oral gavage by LC-MS/MS analysis; assay type: ADME, organism-based; parameters: dose 30 mg/kg, time < 24 hr, route oral; conditions: in vivo; how it was run: as §1
# Mus musculus [12] = test: In vivo inhibition of ATX in C57BL/6Rj mouse assessed as reduction in LPA 18:2 level in plasma at 10 mg/kg administered as single dose via oral gavage by LC-MS/MS analysis; assay type: functional; how it was run: as §2
# [13] = Protein binding to human plasma; assay type: ADME, cell-free; conditions: read-out: PPB
# Autotaxin [14] = target: Autotaxin (Rattus norvegicus, UniProt Q64610); test: Inhibition of ATX in rat plasma assessed as reduction in LPA 18:2 production after 2 hrs by LC-MS/MS analysis
# [15] = AUC (0 to 24 hrs) in C57BL/6Rj mouse at 3 mg/kg administered as single dose via oral gavage by LC-MS/MS analysis; assay type: ADME, organism-based; parameters: time < 24 hr, dose 3 mg/kg, route oral; conditions: in vivo; how it was run: as §1
# [16] = Protein binding to rat plasma; assay type: ADME, cell-free; conditions: read-out: PPB
# Mus musculus [17] = test: Anti-fibrotic activity in BML-induced pulmonary fibrosis C57BL/6 mouse model assessed as reduction in […] 18:2 content in BALF at 30 mg/kg, po administered bid with 7.5 hrs interval between 2 doses for 21 days measured 2 hrs post last dose on day 21 by LC-MS/MS analysis relative to control; assay type: functional, organism-based
# How it was run: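 BLM model as above (intranasal 30 μg/50 μL, 21 days oral twice-daily dosing in PEG 200/0.5% MC), satellite groups. Bronchoalveolar lavage with two 0.5 mL ice-cold saline instillations, 2 h after a 30 mg/kg dose. LPA 18:2 by LC−MS/MS; PBS n = 9, BLM-vehicle n = 6, treated n = 7; mean ± SEM, one-way ANOVA with Dunnett's test.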
# [18] = Oral bioavailability in rat at 5 mg/kg; assay type: ADME, organism-based; conditions: in vivo
# [19] = Tmax in C57BL/6Rj mouse at 3 mg/kg administered as single dose via oral gavage up to 24 hrs by LC-MS/MS analysis; assay type: ADME, organism-based; conditions: in vivo; how it was run: as §1
# [20] = Cmax in C57BL/6Rj mouse at 3 mg/kg administered as single dose via oral gavage up to 24 hrs by LC-MS/MS analysis; assay type: ADME, organism-based; parameters: dose 3 mg/kg, route oral; conditions: in vivo; how it was run: as §1
# Mus musculus [21] = test: In vivo inhibition of ATX in C57BL/6Rj mouse assessed as reduction in LPA 18:2 level in plasma at 30 mg/kg administered as single dose via oral gavage by LC-MS/MS analysis; assay type: functional; how it was run: as §2
# [22] = Plasma clearance in rat at 1 mg/kg, iv; assay type: ADME, organism-based
# Chain of Cytochrome P450 3A4 (P08684 whole entry): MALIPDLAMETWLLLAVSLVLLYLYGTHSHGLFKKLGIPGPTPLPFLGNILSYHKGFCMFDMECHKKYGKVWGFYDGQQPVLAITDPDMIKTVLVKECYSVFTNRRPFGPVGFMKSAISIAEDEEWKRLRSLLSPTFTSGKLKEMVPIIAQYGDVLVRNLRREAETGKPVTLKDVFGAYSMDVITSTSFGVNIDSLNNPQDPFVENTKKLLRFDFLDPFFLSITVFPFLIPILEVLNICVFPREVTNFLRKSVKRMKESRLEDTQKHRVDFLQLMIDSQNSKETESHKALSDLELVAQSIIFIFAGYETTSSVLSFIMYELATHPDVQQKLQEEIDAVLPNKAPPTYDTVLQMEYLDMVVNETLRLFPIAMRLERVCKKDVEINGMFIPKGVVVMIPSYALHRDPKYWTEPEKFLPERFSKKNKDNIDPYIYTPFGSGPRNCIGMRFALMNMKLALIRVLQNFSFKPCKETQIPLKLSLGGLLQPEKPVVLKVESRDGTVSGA
smiles,measurement,setting,value
CCc1nc2c(C)cc(N3CCN(CC(=O)N4CC(O)C4)CC3)cn2c1N(C)c1nc(-c2ccc(F)cc2)c(C#N)s1 [ZIRITAXESTAT],TDI,Cytochrome P450 3A4,Not Active
same,AUC/dose,Mus musculus [1],1851 ng·h/mL/mg/kg
same,AUC/dose,Mus musculus [2],3374 ng·h/mL/mg/kg
same,fraction unbound,[3],< 0.01
same,clearance,[4],3.83 mL/min/kg
same,AUC(0-t) at 24 h,[5],20800 ng·h/mL
same,Activity,Mus musculus [6],Active
same,Time,Mus musculus [7],3 h
same,Cmax/dose,Mus musculus [8],712 ng/mL/(mg/kg)
same,Cmax/dose,Mus musculus [9],436 ng/mL/(mg/kg)
same,IC50,Autotaxin [10],418 nM
same,AUC(0-t) at 24 h,[11],101000 ng·h/mL
same,inhibition in vivo at 10 mg/kg,Mus musculus [12],90.9%
same,fraction unbound,[13],< 0.01
same,IC50,Autotaxin [14],542 nM
same,AUC(0-t) at 24 h,[15],5550 ng·h/mL
same,fraction unbound,[16],< 0.01
same,Activity,Mus musculus [17],Active
same,bioavailability,[18],37%
same,Tmax,[19],3 h
same,Cmax,[20],1080 ng/mL
same,inhibition in vivo at 30 mg/kg,Mus musculus [21],95.2%
same,clearance,[22],11.5 mL/min/kg
